Active and inactive are the calls of the source. The rule behind the calls is not given here.
Columns and labels:
[1] = target: Sodium-dependent serotonin transporter (Rattus norvegicus) (UniProt P31652); assay: Displacement of [3H]-citalopram from SERT in rat cortical membranes at 10 uM after 60 mins; format: cell membranes; details: Membrane
Summary of the method: (§1)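 Frozen rat cortical membranes (washed pellets) in 50 mM Tris-HCl pH 7.4 with 120 mM NaCl and 5 mM KCl, incubated with [3H]citalopram with or without compound. Nonspecific binding defined with 10 µM (S)-citalopram. Bound radioactivity measured by filtration and scintillation counting. Mean ± S.E.M. of replicates; Student's t test vs vehicle.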

[2] = target: Sodium-dependent dopamine transporter (Rattus norvegicus, UniProt P23977); assay: Displacement of [3H]-WIN35428 from DAT in rat striatal membranes after 90 mins; format: cell membranes, Membrane
Summary of the method: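 Frozen rat striatal membranes in 50 mM Tris-HCl pH 7.4 with 120 mM NaCl and 5 mM KCl, incubated 90 min at 4 °C with 2 nM [3H]WIN 35,428. Nonspecific binding defined with 3 µM nomifensine. Stopped by rapid filtration on albumin-presoaked GF/B filters, then scintillation counting.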

[3] = target: Sodium-dependent serotonin transporter (Rattus norvegicus, UniProt P31652); assay: Displacement of [3H]-citalopram from SERT in rat cortical membranes after 60 mins; format: cell membranes, Membrane; summary of the method: as §1
[4] = target: Sodium-dependent serotonin transporter (Rattus norvegicus) (UniProt P31652); assay: Increase of [3H]-citalopram binding to SERT in rat cortical membranes at 10 uM after 60 mins; format: cell membranes; details: Membrane; summary of the method: as §1
[5] = target: Sodium-dependent serotonin transporter (Rattus norvegicus) (UniProt P31652); assay: Increase of SERT-mediated [3H]-5HT uptake in rat brain cortex synaptosomes at 10 uM after 7 mins by scintillation counting; format: subcellular
Summary of the method: (§2)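 Rat cortex P2 synaptosomes from 0.32 M sucrose homogenate, resuspended in HEPES-buffered saline pH 7.4 with glucose, ascorbate and pargyline. Aliquots equal to 3 mg tissue preincubated 7 min at 35 °C with compound. Uptake then ran 5 min after adding 100 nM [3H]5-HT, stopped by filtration, and counted by scintillation. Nonspecific uptake defined with 10 µM (S)-citalopram.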

[6] = target: Sodium-dependent serotonin transporter (Rattus norvegicus) (UniProt P31652); assay: Increase of [3H]-citalopram binding to SERT in rat cortical membranes after 60 mins; format: cell membranes; details: Membrane; summary of the method: as §1
[7] = target: Sodium-dependent serotonin transporter (Rattus norvegicus) (UniProt P31652); assay: Increase of SERT-mediated [3H]-5HT uptake in rat brain cortex synaptosomes after 7 mins by scintillation counting; format: subcellular; summary of the method: as §2
[8] = target: Sodium-dependent serotonin transporter (Rattus norvegicus) (UniProt P31652); assay: Increase of [3H]-citalopram binding to SERT in rat cortical membranes at 10 to 30 uM after 60 mins; format: cell membranes; details: Membrane; summary of the method: as §1
[9] = target: Sodium-dependent serotonin transporter (Rattus norvegicus) (UniProt P31652); assay: Increase of SERT-mediated [3H]-5HT uptake in rat brain cortex synaptosomes at 10 to 30 uM after 7 mins by scintillation counting; format: subcellular; summary of the method: as §2
[10] = target: Sodium-dependent serotonin transporter (Rattus norvegicus) (UniProt P31652); assay: Increase of [3H]paroxetine binding to SERT in rat cortical membranes at 10 uM after 60 mins; format: cell membranes; details: Membrane
Summary of the method: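 Saturation binding in rat cortical membranes (Tris-HCl 50 mM pH 7.4, 120 mM NaCl, 5 mM KCl) at varied [3H]paroxetine concentrations, with or without 10 µM compound. Specific binding by scintillation counting. Mean ± SD of 4 replicates. One-site hyperbola fit gave Bmax and Kd.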

[11] = target: Sodium-dependent serotonin transporter (Rattus norvegicus) (UniProt P31652); assay: Increase of [3H]-citalopram binding to SERT in rat cortical membranes at 3 to 30 uM after 60 mins; format: cell membranes; details: Membrane; summary of the method: as §1
[12] = target: Sodium-dependent serotonin transporter (Rattus norvegicus) (UniProt P31652); assay: Increase of SERT-mediated [3H]-5HT uptake in rat brain cortex synaptosomes at 3 to 100 uM after 7 mins by scintillation counting; format: subcellular; summary of the method: as §2

Chain of Sodium-dependent dopamine transporter (P23977 whole entry): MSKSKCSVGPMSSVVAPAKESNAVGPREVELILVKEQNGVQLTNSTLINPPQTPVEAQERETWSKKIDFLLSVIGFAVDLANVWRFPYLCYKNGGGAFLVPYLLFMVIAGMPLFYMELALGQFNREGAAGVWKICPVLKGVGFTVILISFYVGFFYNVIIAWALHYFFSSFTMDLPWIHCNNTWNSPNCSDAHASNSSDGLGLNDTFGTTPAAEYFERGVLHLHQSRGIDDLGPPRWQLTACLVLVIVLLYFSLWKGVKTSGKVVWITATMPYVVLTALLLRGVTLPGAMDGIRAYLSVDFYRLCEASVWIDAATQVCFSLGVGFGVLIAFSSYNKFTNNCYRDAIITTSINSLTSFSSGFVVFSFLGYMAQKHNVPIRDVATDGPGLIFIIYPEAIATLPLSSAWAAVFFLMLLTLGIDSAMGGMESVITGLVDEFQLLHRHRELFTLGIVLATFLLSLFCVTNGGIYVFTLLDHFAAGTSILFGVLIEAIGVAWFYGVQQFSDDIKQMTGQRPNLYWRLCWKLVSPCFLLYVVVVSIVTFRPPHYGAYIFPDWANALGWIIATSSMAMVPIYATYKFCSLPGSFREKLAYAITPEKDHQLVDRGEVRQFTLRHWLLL
Chain of Sodium-dependent serotonin transporter (Rattus norvegicus) (P31652 whole entry): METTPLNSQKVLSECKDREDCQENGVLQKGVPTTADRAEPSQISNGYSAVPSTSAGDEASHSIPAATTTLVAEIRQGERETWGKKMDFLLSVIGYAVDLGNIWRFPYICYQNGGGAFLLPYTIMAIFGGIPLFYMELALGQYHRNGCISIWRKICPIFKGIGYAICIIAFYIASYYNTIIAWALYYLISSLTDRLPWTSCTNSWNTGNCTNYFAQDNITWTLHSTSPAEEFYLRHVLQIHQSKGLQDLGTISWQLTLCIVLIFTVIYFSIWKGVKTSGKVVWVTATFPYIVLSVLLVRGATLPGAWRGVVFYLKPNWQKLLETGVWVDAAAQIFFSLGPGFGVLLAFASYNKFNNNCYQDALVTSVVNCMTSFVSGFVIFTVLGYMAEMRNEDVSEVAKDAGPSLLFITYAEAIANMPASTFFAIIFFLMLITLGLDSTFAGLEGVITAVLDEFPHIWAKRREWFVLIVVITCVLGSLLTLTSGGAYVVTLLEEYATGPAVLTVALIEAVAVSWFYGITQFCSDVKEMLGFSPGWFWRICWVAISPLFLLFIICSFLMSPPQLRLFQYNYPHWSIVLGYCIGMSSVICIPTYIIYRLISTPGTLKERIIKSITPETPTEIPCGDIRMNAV
Chain of Sodium-dependent serotonin transporter (P31652 whole entry): as above

| SMILES | inhibition [1] | other results |
| --- | --- | --- |
| C#CCOC1=NO[C@]2(C1)C[C@H]1CC[C@@H](C2)N1 | inactive |  |
| C#CCOC1=NO[C@]2(C1)C[C@H]1CC[C@@H](C2)[N+]1(C)C | inactive |  |
| CN1[C@@H]2CC[C@H]1C[C@@]1(CC(=O)NO1)C2 | inactive |  |
| COC1=NO[C@]2(C1)C[C@H]1CC[C@@H](C2)N1 | inactive |  |
| O=C1C[C@]2(C[C@H]3CC[C@@H](C2)N3)ON1 | inactive | IC50 [2]: 5 µM |
| CN1[C@@H]2CC[C@H]1C[C@@]1(CC(Br)=NO1)C2 | inactive |  |
| CN1O[C@]2(CC1=O)C[C@H]1CC[C@@H](C2)N1 |  | IC50 [3]: 5 µM |
| BrC1=NO[C@]2(C1)C[C@H]1CC[C@@H](C2)N1 | inactive |  |
| CCOC(=O)C1=NO[C@]2(C1)C[C@H]1CC[C@@H](C2)N1C | inactive |  |
| CCOC1=NO[C@]2(C1)C[C@H]1CC[C@@H](C2)[N+]1(C)C | inactive | IC50 [2]: 5 µM |
| CN1[C@@H]2CC[C@H]1C[C@@]1(CC(OCc3ccccc3)=NO1)C2 | inactive |  |
| C#CCOC1=NO[C@]2(C1)C[C@H]1CC[C@@H](C2)N1C | inactive |  |
| C[N+]1(C)[C@@H]2CC[C@H]1C[C@@]1(CC(Br)=NO1)C2 | inactive |  |
| C[N+]1(C)[C@@H]2CC[C@H]1C[C@@]1(CC(OCc3ccccc3)=NO1)C2 | inactive |  |
| COC1=NO[C@]2(C1)C[C@H]1CC[C@@H](C2)N1C | inactive | Activity [4]: 25%; Activity [5]: 30%; Activity [6]: Dose-dependent effect; Activity [7]: Dose-dependent effect; Activity [8]: Active; Activity [9]: Active; Activity [10]: Active |
| CN1O[C@]2(CC1=O)C[C@H]1CC[C@@H](C2)N1C | inactive | Activity [6]: inactive |
| CCOC1=NO[C@]2(C1)C[C@H]1CC[C@@H](C2)N1 | inactive | IC50 [2]: 5 µM |
| c1ccc(COC2=NO[C@]3(C2)C[C@H]2CC[C@@H](C3)N2)cc1 | inactive | IC50 [2]: 5 µM |
| C[N+]1(C)[C@@H]2CC[C@H]1C[C@@]1(CC(CO)=NO1)C2 | inactive |  |
| CCOC1=NO[C@]2(C1)C[C@H]1CC[C@@H](C2)N1C | inactive | IC50 [2]: 5 µM; Activity [4]: 11%; Activity [11]: Active; Activity [12]: Active |
| COC1=NO[C@]2(C1)C[C@H]1CC[C@@H](C2)[N+]1(C)C | inactive |  |
| CN1[C@@H]2CC[C@H]1C[C@@]1(CC(CO)=NO1)C2 | inactive |  |
| CCOC(=O)C1=NO[C@]2(C1)C[C@H]1CC[C@@H](C2)[N+]1(C)C | inactive |  |
